Data from ChEMBL document CHEMBL1782029, “Synthesis and biological evaluation of N-substituted benzo[c]phenanthrolines and benzo[c]phenanthrolinones as antiproliferative agents” (Eur J Med Chem, 2011).
Active and inactive are the calls of the source. The calls are words filed in the database; no cut-off is given here.

Tests used:
[1] = molecular target: T1, DNA topoisomerase 1 (Homo sapiens) (UniProt P11387); test: Inhibition of human recombinant topoisomerase 1-mediated relaxation of supercoiled pUC19 DNA assessed as formation of nicked DNA at 1 to 50 uM using ethidium bromide staining by agarose gel electrophoresis
T1 sequence (whole entry): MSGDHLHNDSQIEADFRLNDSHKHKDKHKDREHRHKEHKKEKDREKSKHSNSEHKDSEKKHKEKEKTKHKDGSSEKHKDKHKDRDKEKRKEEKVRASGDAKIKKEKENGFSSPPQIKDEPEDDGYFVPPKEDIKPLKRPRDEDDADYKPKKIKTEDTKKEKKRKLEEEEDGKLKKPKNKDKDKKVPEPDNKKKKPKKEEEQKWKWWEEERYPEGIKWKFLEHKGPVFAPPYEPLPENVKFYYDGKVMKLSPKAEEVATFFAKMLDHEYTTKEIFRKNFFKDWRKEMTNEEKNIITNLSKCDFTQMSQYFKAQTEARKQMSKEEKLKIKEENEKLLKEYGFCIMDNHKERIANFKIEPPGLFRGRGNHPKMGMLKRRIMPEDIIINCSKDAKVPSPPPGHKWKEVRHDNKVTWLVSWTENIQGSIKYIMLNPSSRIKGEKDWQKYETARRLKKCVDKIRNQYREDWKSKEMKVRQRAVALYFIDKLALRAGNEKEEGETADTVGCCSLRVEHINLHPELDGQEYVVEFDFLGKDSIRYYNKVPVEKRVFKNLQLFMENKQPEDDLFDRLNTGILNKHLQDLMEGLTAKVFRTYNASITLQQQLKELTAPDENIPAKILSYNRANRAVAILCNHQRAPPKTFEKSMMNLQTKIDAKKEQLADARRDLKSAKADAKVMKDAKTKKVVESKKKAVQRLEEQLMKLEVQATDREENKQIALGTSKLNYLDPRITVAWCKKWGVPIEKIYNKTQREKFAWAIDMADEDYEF
Procedure, shortened: (§1)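 Supercoiled pUC19 plasmid (130 ng) was incubated with 4 units of human recombinant Top1 at 37 °C for 45 min in relaxation buffer (50 mM Tris pH 7.8, 50 mM KCl, 10 mM MgCl2, 1 mM DTT, 1 mM EDTA, 1 mM ATP) with increasing compound concentrations. Products were resolved on 1% agarose at room temperature, 2 h at 120 V, then stained with ethidium bromide and imaged under UV.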

[2] = molecular target: T1, DNA topoisomerase 1 (Homo sapiens); test: Inhibition of camptothecin-induced poisoning effect of human topoisomerase 1 assessed as suppression of CPT-induced 117 bp DNA cleavage by SDS-PAGE analysis
HT-29 [3] = test: Cytotoxicity against human HT-29 cells after 72 hrs by MTS assay; format: functional, cell-based; conditions: HT-29, 72 h
Calf thymus DNA [4] = test: Binding affinity to calf thymus DNA by circular dichroism analysis; format: nucleic-acid assay; conditions: Bos taurus
Calf thymus DNA [5] = test: Binding affinity to calf thymus DNA at 20 uM by UV-vis spectrophotometry analysis; format: nucleic-acid assay; conditions: Bos taurus
[6] = molecular target: T1, DNA topoisomerase 1 (Homo sapiens); test: Inhibition of human recombinant topoisomerase 1 assessed as cleavage of 117-mer DNA fragment at 0.5 to 5 uM using ethidium bromide staining by agarose gel electrophoresis analysis
Nucleic Acid = test: Binding affinity to 265 bp of 3'-end-radio-labelled DNA fragment at 0.5 to 5 uM treated 15 mins before Dnase 1-mediated digestion by footprinting assay; format: nucleic-acid assay
Procedure, shortened: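 DNase I footprinting. It was equilibrated with compound for 15 min at 37 °C, then digested 3 min with DNase I (0.01 unit/ml) in 20 mM NaCl, 2 mM MgCl2, 2 mM MnCl2, pH 7.3. Samples were lyophilised, denatured at 90 °C and run on an 8% denaturing polyacrylamide gel.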

[7] = molecular target: DNA topoisomerase 2-alpha (Homo sapiens) (UniProt P11388); test: Inhibition of human topoisomerase 2 assessed as formation of nicked form of supercoiled pUC19 DNA at 50 uM after 45 mins using ethidium bromide staining by agarose gel analysis
DNA topoisomerase 2-alpha (Homo sapiens), sequence (P11388 whole entry): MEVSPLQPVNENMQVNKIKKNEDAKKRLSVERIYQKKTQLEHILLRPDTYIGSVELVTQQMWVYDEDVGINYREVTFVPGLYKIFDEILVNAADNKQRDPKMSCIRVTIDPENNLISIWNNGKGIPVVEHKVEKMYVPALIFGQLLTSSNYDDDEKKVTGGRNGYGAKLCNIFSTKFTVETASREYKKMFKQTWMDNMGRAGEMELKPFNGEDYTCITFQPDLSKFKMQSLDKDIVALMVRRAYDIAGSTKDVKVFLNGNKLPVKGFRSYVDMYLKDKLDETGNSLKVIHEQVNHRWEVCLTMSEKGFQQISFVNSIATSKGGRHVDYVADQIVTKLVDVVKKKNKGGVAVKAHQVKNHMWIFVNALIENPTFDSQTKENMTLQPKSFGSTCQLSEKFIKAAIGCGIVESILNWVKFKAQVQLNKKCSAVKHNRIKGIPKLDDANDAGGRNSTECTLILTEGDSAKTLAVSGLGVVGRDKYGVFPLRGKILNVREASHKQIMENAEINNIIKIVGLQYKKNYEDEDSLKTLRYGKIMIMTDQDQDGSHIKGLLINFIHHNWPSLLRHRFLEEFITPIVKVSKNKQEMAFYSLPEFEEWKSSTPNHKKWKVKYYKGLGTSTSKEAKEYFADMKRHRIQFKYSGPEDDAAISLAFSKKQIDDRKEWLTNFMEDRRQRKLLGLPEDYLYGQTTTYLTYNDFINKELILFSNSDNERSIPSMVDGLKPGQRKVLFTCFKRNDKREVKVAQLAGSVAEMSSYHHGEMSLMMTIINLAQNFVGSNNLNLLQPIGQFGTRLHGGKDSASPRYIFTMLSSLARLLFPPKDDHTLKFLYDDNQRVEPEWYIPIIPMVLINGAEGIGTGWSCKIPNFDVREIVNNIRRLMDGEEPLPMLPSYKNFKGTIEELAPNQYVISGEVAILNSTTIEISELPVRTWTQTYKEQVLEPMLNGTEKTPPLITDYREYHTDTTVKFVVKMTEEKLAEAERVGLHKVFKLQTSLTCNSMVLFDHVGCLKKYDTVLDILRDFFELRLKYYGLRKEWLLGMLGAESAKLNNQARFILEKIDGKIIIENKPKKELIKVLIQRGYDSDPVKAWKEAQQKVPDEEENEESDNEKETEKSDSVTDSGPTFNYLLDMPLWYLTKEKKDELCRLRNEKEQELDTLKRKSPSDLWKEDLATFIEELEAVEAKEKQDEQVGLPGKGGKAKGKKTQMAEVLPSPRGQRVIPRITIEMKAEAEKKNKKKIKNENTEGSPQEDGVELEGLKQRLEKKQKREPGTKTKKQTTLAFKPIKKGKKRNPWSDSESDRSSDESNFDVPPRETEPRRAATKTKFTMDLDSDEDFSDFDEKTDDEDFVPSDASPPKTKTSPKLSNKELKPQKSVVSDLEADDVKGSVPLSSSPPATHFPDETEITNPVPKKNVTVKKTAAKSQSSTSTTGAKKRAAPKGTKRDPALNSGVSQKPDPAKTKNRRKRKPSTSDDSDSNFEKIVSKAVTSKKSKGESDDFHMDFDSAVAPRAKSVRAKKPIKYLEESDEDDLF

[8] = molecular target: DNA topoisomerase 2-alpha (Homo sapiens) (UniProt P11388); test: Inhibition of human topoisomerase 2 assessed as formation of linear form of supercoiled pUC19 DNA at 50 uM after 45 mins using ethidium bromide staining by agarose gel analysis
[9] = molecular target: T1, DNA topoisomerase 1 (Homo sapiens); test: Inhibition of human recombinant topoisomerase 1-mediated relaxation of supercoiled pUC19 DNA assessed as formation of nicked DNA at 0.1 to 5 uM using ethidium bromide staining by agarose gel electrophoresis; procedure, shortened: as §1
[10] = molecular target: T1, DNA topoisomerase 1 (Homo sapiens); test: Inhibition of human recombinant topoisomerase 1 assessed as cleavage of 117-mer DNA fragment at 20 to 50 uM using ethidium bromide staining by agarose gel electrophoresis analysis
HT-29 [11] = test: Cell cycle arrest in human HT-29 cells at G2/M phase at 0.1 to 2.5 uM after 48 hrs using propidium iodide staining by FACS analysis; format: functional, cell-based
Procedure, shortened: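 Exponentially growing HT-29 colon carcinoma cells (300,000 per well) were plated for 24 h, then exposed to 0.1, 1 or 2.5 µM compound for 48 h. Cells were fixed, stained with propidium iodide and analysed by flow cytometry (FACScan).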

Topoisomerase 1 inhibition (active/inactive) [1] | Activity (Calf thymus DNA [4]) | Activity (Calf thymus DNA [5]) | inhibition [6] | inhibition (Nucleic Acid) | inhibition [7] | inhibition [8] | Top1 relaxation inhibition (qualitative call) [9] | inhibition [10] | Structure (SMILES) | inhibition [2] | IC50 (HT-29 [3]) [nM] | Activity (HT-29 [11])
Active | Active | Active | – | – | – | – | – | – | COc1cc2c(=O)n(CCCN(C)C)c3c4cccnc4ccc3c2cc1OC | Dose-dependent effect | 4980 | –
Active | Active | Active | inactive | – | – | – | – | – | CCN(CC)CCn1c(=O)c2cc(OC)c(OC)cc2c2ccc3ncccc3c21 | Dose-dependent effect | 2630 | –
Active | Active | Active | inactive | – | – | – | – | – | COc1cc2c(=O)n(CCN(C)C)c3c4ccncc4ccc3c2cc1OC | Dose-dependent effect | 1420 | –
– | Active | Active | – | Active | inactive | inactive | Active | inactive | COc1cc2c(NCCCN(C)C)nc3c4cccnc4ccc3c2cc1OC | Dose-dependent effect | 3330 | –
– | Active | Active | – | inactive | inactive | inactive | Active | inactive | COc1cc2c(NCCCN(C)C)nc3c4ccncc4ccc3c2cc1OC | – | 3140 | –
– | Active | Active | – | Active | inactive | inactive | Active | inactive | CN(C)CCn1c(=O)c2cc3c(cc2c2ccc4ncccc4c21)OCO3 | Dose-dependent effect | 120 | Active
– | Active | Active | – | inactive | inactive | inactive | Active | inactive | CCN(CC)CCCNc1nc2c3ccncc3ccc2c2cc(OC)c(OC)cc12 | Dose-dependent effect | 5470 | –
– | Active | Active | – | Active | inactive | inactive | Active | inactive | CN(C)CCCn1c(=O)c2cc3c(cc2c2ccc4cnccc4c21)OCO3 | Dose-dependent effect | 240 | Active
– | Active | Active | – | Active | inactive | inactive | Active | inactive | CN(C)CCn1c(=O)c2cc3c(cc2c2ccc4cnccc4c21)OCO3 | Dose-dependent effect | 78 | Active
– | Active | Active | inactive | – | inactive | inactive | Active | – | COc1cc2c[n+](C)c3c4cc5c(cc4ccc3c2cc1OC)OCO5 [NITIDINE CHLORIDE] | – | 2750 | –
– | Active | Active | – | Active | inactive | inactive | Active | inactive | CN(C)CCNc1nc2c3ccncc3ccc2c2cc3c(cc12)OCO3 | Dose-dependent effect | 70 | Active
– | Active | Active | – | Active | inactive | inactive | Active | inactive | CCN(CC)CCn1c(=O)c2cc3c(cc2c2ccc4cnccc4c21)OCO3 | Dose-dependent effect | 230 | Active
– | Active | Active | – | Active | inactive | inactive | Active | inactive | COc1cc2c(NCCN(C)C)nc3c4cccnc4ccc3c2cc1OC | Dose-dependent effect | 970 | –
– | Active | Active | – | Active | inactive | inactive | Active | inactive | CN(C)CCNc1nc2c3cccnc3ccc2c2cc3c(cc12)OCO3 | Dose-dependent effect | 110 | Active
Active | Active | Active | inactive | – | – | – | – | – | CCN(CC)CCn1c(=O)c2cc(OC)c(OC)cc2c2ccc3cnccc3c21 | Dose-dependent effect | 1820 | –
– | Active | Active | – | Active | inactive | inactive | Active | inactive | CCN(CC)CCCNc1nc2c3cccnc3ccc2c2cc(OC)c(OC)cc12 | Dose-dependent effect | 5770 | –
Active | Active | Active | inactive | – | – | – | – | – | COc1cc2c(=O)n(CCCN(C)C)c3c4ccncc4ccc3c2cc1OC | Dose-dependent effect | 6110 | –
– | Active | Active | – | inactive | inactive | inactive | Active | inactive | CN(C)CCCNc1nc2c3ccncc3ccc2c2cc3c(cc12)OCO3 | Dose-dependent effect | 7620 | –
– | Active | Active | – | Active | inactive | inactive | Active | inactive | CN(C)CCCn1c(=O)c2cc3c(cc2c2ccc4ncccc4c21)OCO3 | Dose-dependent effect | 230 | Active
– | Active | Active | – | Active | inactive | inactive | Active | inactive | CCN(CC)CCn1c(=O)c2cc3c(cc2c2ccc4ncccc4c21)OCO3 | Dose-dependent effect | 75 | Active
